Measurements taken from ChEMBL document CHEMBL1156948, “Statistical molecular design of a focused salicylidene acylhydrazide library and multivariate QSAR of inhibition of type III secretion in the Gram-negative bacterium Yersinia” (Bioorg Med Chem, 2010).
Activity calls are given as the source filed them. How the calls were made is not given here.

Tests used:
[1] = system: Yersinia pseudotuberculosis YPIII; experiment: Inhibition of T3S in Yersinia pseudotuberculosis YPIII expressing yopE-luxAB at 200 uM after 3 hrs by luciferase reporter gene assay
Method in brief: (§1)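 Strain YPIII pIB102 (yopE-luxAB) grown overnight at room temperature in BHI with 5 mM EGTA and 20 mM MgCl2 (calcium depletion), adjusted to OD600 0.088–0.095. Compound added from DMSO at 1.56–200 µM final (eight concentrations). Shaken 1 h at room temperature, then 2 h at 37 °C. Decanal added and light emission read immediately. Triplicates, repeated at least three times.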

[2] = system: Yersinia pseudotuberculosis YPIII; experiment: Inhibition of T3S in Yersinia pseudotuberculosis YPIII expressing yopE-luxAB at 3.13 uM after 3 hrs by luciferase reporter gene assay; method in brief: as §1
[3] = system: Escherichia coli; experiment: Antibacterial activity against Escherichia coli DH5[alpha] at 100 uM after 23 hrs by broth dilution assay; format: functional, organism-based
Method in brief: (§2)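 Overnight LB culture of E. coli DH5α grown at 37 °C, diluted to OD600 0.1 in LB with 2.5 mM CaCl2; compound added from DMSO stock to final 50 or 100 µM. Incubated at 37 °C with absorbance at 595 nm followed over 23 h.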

[4] = system: Yersinia pseudotuberculosis; experiment: Antibacterial activity against Yersinia pseudotuberculosis expressing pIB102 at 100 uM after 23 hrs by broth dilution assay; format: functional, organism-based
Method in brief: (§3)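 Wild-type pIB102 grown overnight in LB at room temperature, diluted to OD600 = 0.1 in LB with 2.5 mM CaCl2. Compound added from DMSO stock to final 50 and 100 µM. Incubated at 37 °C with absorbance at 595 nm read over 23 h.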

[5] = system: Escherichia coli; experiment: Antibacterial activity against Escherichia coli DH5[alpha] at 50 uM after 23 hrs by broth dilution assay; format: functional, organism-based; method in brief: as §2
[6] = system: Yersinia pseudotuberculosis YPIII; experiment: Inhibition of T3S in Yersinia pseudotuberculosis YPIII expressing yopE-luxAB at 6.25 uM after 3 hrs by luciferase reporter gene assay; method in brief: as §1
[7] = system: Yersinia pseudotuberculosis YPIII; experiment: Inhibition of T3S in Yersinia pseudotuberculosis YPIII expressing yopE-luxAB at 12.5 uM after 3 hrs by luciferase reporter gene assay; method in brief: as §1
[8] = system: Yersinia pseudotuberculosis YPIII; experiment: Inhibition of T3S in Yersinia pseudotuberculosis YPIII expressing yopE-luxAB at 50 uM after 3 hrs by luciferase reporter gene assay; method in brief: as §1
[9] = system: Yersinia pseudotuberculosis YPIII; experiment: Inhibition of T3S in Yersinia pseudotuberculosis YPIII expressing yopE-luxAB at 100 uM after 3 hrs by luciferase reporter gene assay; method in brief: as §1
[10] = system: Yersinia pseudotuberculosis YPIII; experiment: Inhibition of T3S in Yersinia pseudotuberculosis YPIII expressing yopE-luxAB at 25 uM after 3 hrs by luciferase reporter gene assay; method in brief: as §1
[11] = system: Yersinia pseudotuberculosis; experiment: Antibacterial activity against Yersinia pseudotuberculosis expressing pIB102 at 50 uM after 23 hrs by broth dilution assay; format: functional, organism-based; method in brief: as §3
[12] = system: Yersinia pseudotuberculosis YPIII; experiment: Inhibition of T3S in Yersinia pseudotuberculosis YPIII expressing yopE-luxAB at 1.56 uM after 3 hrs by luciferase reporter gene assay; method in brief: as §1

Row | Structure (SMILES) | inhibition [1] [%] | inhibition [2] [%] | Activity [3] | Activity [4] | Activity [5] | inhibition [6] [%] | inhibition [7] [%] | inhibition [8] [%] | inhibition [9] [%] | inhibition [10] [%] | Activity [11] | inhibition [12] [%]
1 | CC(C)(C)c1cc(/C=N/NC(=O)COc2ccc([N+](=O)[O-])cc2)c(O)c(C(C)(C)C)c1 | 4 | -2 | inactive | inactive | inactive | 7 | 14 | 18 | 18 | 12 | inactive | 
2 | COc1cccc(/C=N/NC(=O)c2cc(OC)c(OC)c(OC)c2)c1O | 68 | 14 | inactive | inactive | inactive | 17 | 15 | 43 | 65 | 20 | inactive | 
3 | O=C(N/N=C/c1cc([N+](=O)[O-])cc([N+](=O)[O-])c1O)c1ccc(Br)cc1 | 18 | -6 | inactive | inactive | inactive | 9 | 12 | 22 | 22 | 19 | inactive | 
4 | O=C(N/N=C/c1cc(Cl)cc(Cl)c1O)c1ccccc1[N+](=O)[O-] | 92 | 16 | inactive | inactive | inactive | 8 | 4 | 61 | 88 | 18 | inactive | -4
5 | O=C(CC12CC3CC(CC(C3)C1)C2)N/N=C/c1cc([N+](=O)[O-])cc([N+](=O)[O-])c1O | 13 | -5 | inactive | inactive | inactive | 1 | 10 | 18 | 20 | 6 | inactive | 
6 | CCN(CC)c1ccc(/C=N/NC(=O)COc2ccc(F)cc2)c(O)c1 | 50 | 11 | inactive | inactive | inactive | 17 | 23 | 54 | 58 | 35 | inactive | 
7 | COc1cc(Br)cc(/C=N/NC(=O)C(N)=O)c1O | 78 | -4 | inactive | inactive | inactive | 1 | 8 | 9 | 47 | 10 | inactive | 
8 | Cc1nnsc1C(=O)N/N=C/c1cc(F)cc(Cl)c1O |  |  | inactive |  | inactive |  |  |  |  |  |  | 
9 | O=C(N/N=C/c1ccc(O)c(O)c1O)c1ccccc1[N+](=O)[O-] | 96 | 5 | inactive | inactive | inactive | 16 | 20 | 36 | 74 | 22 | inactive | -8
10 | O=C(CC12CC3CC(CC(C3)C1)C2)N/N=C/c1ccc(Cl)cc1O | 29 | 7 | inactive | inactive | inactive | 18 | 19 | 32 | 26 | 25 | inactive | 0
11 | COc1ccc(/C=N/NC(=O)C(N)=O)c(O)c1 | 97 | -6 | inactive | inactive | inactive | 4 | 8 | 73 | 94 | 13 | inactive | 
12 | COc1ccc(C(=O)N/N=C/c2cc(I)cc(I)c2O)cc1OC | 40 | 4 | inactive | inactive | inactive | 19 | 23 | 24 | 33 | 30 | inactive | 
13 | COc1ccc(Br)c(C(=O)N/N=C/c2ccc(Cl)cc2O)c1 | 58 | 14 | inactive | inactive | inactive | 10 | 25 | 36 | 49 | 31 | inactive | 
14 | O=C(COc1ccc(F)cc1)N/N=C/c1cc(I)cc(I)c1O | 44 | 0 | inactive | inactive | inactive | 15 | 18 | 30 | 36 | 21 | inactive | 
15 | COc1ccc(C(=O)N/N=C/c2cc(F)cc(Cl)c2O)cc1OC | 64 |  | inactive | inactive | inactive | 6 | 0 | 38 | 56 | 10 | inactive | -10
16 | COc1cc([N+](=O)[O-])cc(/C=N/NC(=O)c2ccncc2)c1O | 51 | 8 | inactive | inactive | inactive | 16 | 21 | 35 | 42 | 28 | inactive | 
17 | COc1cc(/C=N/NC(=O)COc2ccc([N+](=O)[O-])cc2)c(O)c(OC)c1 | -2 | -1 | inactive | inactive | inactive | 13 | 14 | 16 | 14 | 18 | inactive | 
18 | O=C(CCc1ccc(O)cc1)N/N=C/c1c(O)cc(O)cc1O | 46 | 18 | inactive | inactive | inactive | 20 | 23 | 29 | 36 | 25 | inactive | 
19 | COc1cccc(C(=O)N/N=C/c2cc(C(C)(C)C)cc(C(C)(C)C)c2O)c1 | 11 | 4 | inactive | inactive | inactive | 7 | 13 | 23 | 21 | 14 | inactive | 
